# Measured values reported in PubChem BioAssay.
# Calls of active or inactive are those of the source.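 Rule for the calls, unless noted: active = fluorescence slope after compound addition differing from the mean of all screened samples at 99.7% confidence, in either direction; inactive = the rest.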
# Experiments:
# [1] = inhibitors of TNFa-induced NFkB p65 translocation, primary screen, imaging, HUVEC, MLSMR starter and 10KST1 sets (AID 438;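 active = inhibition above 20% together with a positive visual image hit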;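 note: compound added about 3h40 before a 20 min TNFalpha stimulation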;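 for inhibition: signal is the nuclear over cytoplasmic p65 intensity ratio per well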); conditions: HUVEC TNFa-induced p65 nuclear translocation; cell count: measured here: nuclei count (cytotoxicity indicator), at 2.08 µM; inhibition: at 2 µM, stronger effect = higher value, 0% TNFa-plus-vehicle, 100% no-TNFa wells
# [2] = inhibitors of E-selectin induction by TNFa, primary screen, imaging, HUVEC, immunofluorescence, MLSMR starter and 10KST1 sets (AID 487;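 active = visually confirmed hit in the image check and inhibition above 20%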;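 for inhibition: signal is fraction of cell area covered by stained E-selectin grains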;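 for nuclei count: 100% = median nuclei count of all wells on the same plate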); conditions: HUVEC TNFalpha-induced E-selectin immunofluorescence imaging, at 2 µM; inhibition: stronger effect = higher value; nuclei count: measured here: cell number, toxicity
# [3] = DUSP6 inhibitors restoring Erk phosphorylation by chemical complementation, primary imaging in DUSP6-transfected HeLa (AID 609;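 active = compounds giving at least 50% inhibition in the cell-based MKP-3 phosphatase rescue imaging test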;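 for inhibition: phospho-Erk level distribution per well compared with pooled transfected vehicle control wells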); conditions: HeLa MKP-3 transfected, phospho-Erk imaging KS statistic, at 10 µM, cells stimulated with TPA for 15 min
# [4] = molecular target: Dual specificity protein phosphatase 6 (Homo sapiens) (UniProt Q16828); experiment: as above; conditions: HeLa MKP-3 transfected, phospho-Erk imaging KS statistic; at 10 µM; stronger effect = higher value; cells stimulated with TPA for 15 min
# [5] = molecular target: Voltage-gated potassium channel subunit beta-2 (Rattus norvegicus) (UniProt P62483); experiment: KvBeta enzyme negative modulators, primary screen, biochemical, NADPH fluorescence (AID 622;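 active = fluorescence slope higher than the sample average by over 3 SD, cut at about -0.22 in these data, passing the limit was not always enough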;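 note: slope of raw intensity against log time taken from 70 to 1610 s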); conditions: recombinant KvBeta, 4-cyanobenzaldehyde reduction, at 10 µM, stronger effect = higher value
# [6] = molecular target: Voltage-gated potassium channel subunit beta-2 (Rattus norvegicus) (UniProt P62483); experiment: KvBeta positive modulators, primary screen, biochemical, NADPH fluorescence (AID 623;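 active = NADPH fluorescence slope more negative than the mean of all samples by about 3 SD, 99.7% confidence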;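 note: fluorescence intensity change per second fitted from 20 to 320 s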); conditions: Recombinant KvBeta, NADPH fluorescence decrease slope, 10 min; at 10 µM; stronger effect = lower value
# [7] = molecular target: Alpha-2C adrenergic receptor (Homo sapiens) (UniProt P18825); experiment: modulators of alpha2C/GIRK thallium flux, primary screen, cell-based, HEK293 alpha2C/GIRK1/2 (AID 624); conditions: thallium flux BTC fluorescence, at 10 µM, actives lie on both sides;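 note: slope of fluorescence ratio to pre-addition baseline per second over 15 to 24 s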
# [8] = inhibitors of larval lipid processing in zebrafish, primary screen, whole organism, PED6 fluorescence, gall bladder and intestine (AID 686;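 active = a full or partial loss of lipid-probe fluorescence in the fish gall bladder, intestine or both, judged by eye; inactive = no fluorescence loss, or compound toxic to the fish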;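 note: larvae 5 to 7 days old with five fish per well; signal comes from phospholipase A2 cleavage of quenched PED6 carried via bile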); conditions: Zebrafish larvae PED6 lipid processing, fluorescence scoring; screened at 20 µM (by protocol)
# How it was run: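 Incubation: overnight exposure of larvae to compound plus PED6 / Test system: live zebrafish larvae aged 5-7 days, whole organism / Amount: 5 larvae per well / Read-out basis: visual per-well fluorescence inhibition score / Signal: visual fluorescence microscopy scoring of gall bladder, gut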
# [9] = inhibitors of Chlamydomonas gravitaxis, primary screen, whole organism, Chlamydomonas reinhardtii, WT vs cilia-less mutant, absorbance, 96-well (AID 463189;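 active = inhibition at or above 50% relative to wild type and mutant plate controls; inactive = inhibition below 50%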;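 note: 0% = wild type cc124 cells in DMSO and 100% = ciliumless bld1 mutant cells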); conditions: OD600 absorbance, 2 days, at 10 µM, stronger effect = higher value
# [10] = measured here: cell density z-score
# [11] = measured here: nuclear c-Myc green intensity z-score
# [12] = measured here: nuclear pErk red intensity z-score, stronger effect = higher value
# Sequence of Alpha-2C adrenergic receptor (Homo sapiens) (P18825 whole entry, looked up): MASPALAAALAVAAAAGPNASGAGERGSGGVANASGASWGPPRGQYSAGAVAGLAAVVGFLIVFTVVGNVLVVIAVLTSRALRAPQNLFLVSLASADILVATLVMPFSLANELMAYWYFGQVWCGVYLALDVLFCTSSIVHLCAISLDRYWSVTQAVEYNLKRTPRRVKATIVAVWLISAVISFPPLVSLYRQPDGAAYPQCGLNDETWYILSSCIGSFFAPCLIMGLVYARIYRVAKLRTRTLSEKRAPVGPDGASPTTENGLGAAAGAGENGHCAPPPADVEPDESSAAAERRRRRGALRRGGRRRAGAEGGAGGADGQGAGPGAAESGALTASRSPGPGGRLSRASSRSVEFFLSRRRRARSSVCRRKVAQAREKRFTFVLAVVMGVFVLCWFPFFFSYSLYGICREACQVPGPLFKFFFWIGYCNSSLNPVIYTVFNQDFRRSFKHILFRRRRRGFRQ
# Sequence of Dual specificity protein phosphatase 6 (Homo sapiens) (Q16828 whole entry, looked up): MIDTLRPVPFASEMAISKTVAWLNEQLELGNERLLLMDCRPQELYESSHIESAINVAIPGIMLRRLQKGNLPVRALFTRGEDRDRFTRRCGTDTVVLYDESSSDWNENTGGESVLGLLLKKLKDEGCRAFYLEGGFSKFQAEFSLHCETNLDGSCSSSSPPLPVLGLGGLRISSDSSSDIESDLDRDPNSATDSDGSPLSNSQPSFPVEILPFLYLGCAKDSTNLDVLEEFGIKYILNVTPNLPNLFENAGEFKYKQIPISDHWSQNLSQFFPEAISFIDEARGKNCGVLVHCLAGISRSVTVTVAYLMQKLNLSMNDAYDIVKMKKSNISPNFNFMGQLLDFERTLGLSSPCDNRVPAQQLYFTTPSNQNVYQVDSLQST
# Sequence of Voltage-gated potassium channel subunit beta-2 (Rattus norvegicus) (P62483 whole entry, looked up): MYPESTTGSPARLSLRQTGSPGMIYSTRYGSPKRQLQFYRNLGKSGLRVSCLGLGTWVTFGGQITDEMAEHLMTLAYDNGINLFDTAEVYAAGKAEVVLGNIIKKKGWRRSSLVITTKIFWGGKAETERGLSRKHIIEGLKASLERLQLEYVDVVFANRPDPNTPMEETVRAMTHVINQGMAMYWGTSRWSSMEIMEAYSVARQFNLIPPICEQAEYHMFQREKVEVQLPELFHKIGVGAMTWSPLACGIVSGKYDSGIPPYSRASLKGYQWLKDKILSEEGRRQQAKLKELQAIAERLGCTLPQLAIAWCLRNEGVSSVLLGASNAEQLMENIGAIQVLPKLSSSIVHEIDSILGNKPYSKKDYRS
SMILES,cell count [1],inhibition [1],inhibition [2],nuclei count [2] [%],"z-score [3, 10]","z-score [3, 11]","z-score [3, 12]",inhibition [4],fluorescence slope [5],NADPH fluorescence slope [6],slope [7],outcome [8],inhibition [9]
OC(CNCCCN1CCCCC1)COc1ccccc1 (stereo not drawn),630,-6.2% (inactive),-169% (inactive),178,-0.145,0.177,0.518,17% (inactive),-0.512 (inactive),-7.1e-05 (inactive),0.00429 (inactive),inactive,5.42% (inactive)
CCCC(=O)Nn1cnc2c(c1=O)C1(CCCC1)Cc1ccccc1-2,558,-2.6% (inactive),-157% (inactive),108,-0.794,-0.594,-0.952,11.9% (inactive),-0.327 (inactive),2.7e-05 (inactive),0.00422 (inactive),inactive,-19.9% (inactive)
CN(C)C=C1C(=O)c2ccccc2C1=O,574,-5.6% (inactive),-153% (inactive),132,-0.195,-0.125,-0.0657,11.9% (inactive),-0.423 (inactive),-4.2e-05 (inactive),0.00438 (inactive),inactive,60.8% (active)
CN1CCN(c2ncnc3c2[nH]c2ccc(F)cc23)CC1,330,-15.6% (inactive),-17.5% (inactive),64.2,-0.484,0.264,-0.525,-8.76% (inactive),-0.382 (inactive),-8e-05 (inactive),0.00525 (inactive),inactive,32.3% (inactive)
CCOC(=O)CC(=O)CSc1nc2c(cc1C#N)CCCCC2,510,-8.3% (inactive),-29.1% (inactive),114,-0.0989,-0.82,0.239,6.51% (inactive),-0.342 (inactive),-3e-05 (inactive),0.00873 (inactive),inactive,12.7% (inactive)
O=c1oc2c3c4c(cc2c(C(F)(F)F)c1CCN1CCOCC1)CCCN4CCC3,507,-1% (inactive),-59.8% (inactive),160,-0.81,0.512,-1.2,-4.78% (inactive),-0.315 (inactive),-4.5e-05 (inactive),0.0309 (active),inactive,-7.21% (inactive)
O=C(O)C1CSC(CCc2ccccc2)N1 (stereo not drawn),633,-7.7% (inactive),-34.8% (inactive),140,-0.486,0.112,1.29,7.83% (inactive),-0.459 (inactive),-0.000276 (inactive),0.00538 (inactive),inactive,8.25% (inactive)
Cc1cccc(Nc2ncnc3ccccc23)c1,458,-5.2% (inactive),-1% (inactive),123,-0.619,0.167,-0.509,18.2% (inactive),-0.519 (inactive),-6.7e-05 (inactive),0.00506 (inactive),inactive,2.93% (inactive)
Cc1c(C(Nc2ccccn2)c2ccccc2)c(=O)n(-c2ccccc2)n1C (stereo not drawn),522,-5.3% (inactive),-96.1% (inactive),136,-0.885,0.0466,1.12,-9.7% (inactive),-0.508 (inactive),-9.6e-05 (inactive),0.00524 (inactive),inactive,23.1% (inactive)
N#CCCSc1nc(N2CCOCC2)c2c(c1C#N)CCCC2,572,-15.5% (inactive),-43.5% (inactive),168,-1.47,-0.393,-0.37,5.65% (inactive),-0.357 (inactive),1.4e-05 (inactive),0.00506 (inactive),inactive,-11.5% (inactive)
N#CC1=C(SCC(=O)c2ccc(Br)cc2)NC2=C(C(=O)CCC2)C1c1ccco1 (stereo not drawn),383,-10.4% (inactive),-96.6% (inactive),179,0.687,-1.61,1.14,-8.59% (inactive),-0.399 (inactive),-0.000128 (inactive),0.00589 (inactive),inactive,3.41% (inactive)
